In ChEMBL document CHEMBL1157509, “Alpha-glucosidase inhibitor from Kothala-himbutu (Salacia reticulata WIGHT)” (J Nat Prod, 2008) one finds IC50, Ki and Activity data, which are given here for three compounds.

SMILES strings stand for the structures. pIC50, pKi: −log10 of the molar value. Activity calls are given as the source filed them. No cut-off for these calls is given here.

The target in test [1] is T1, Sucrase-isomaltase, intestinal (Rattus norvegicus, UniProt P23739). Nature of the test: Inhibition of rat intestinal sucrase. The method in brief: (§1)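 Crude enzyme from rat intestinal acetone powder in 0.1 M K3PO4 buffer (5 mM EDTA, pH 7). Substrates: maltose 25 mM (maltase), sucrose 100 mM (sucrase), isomaltose 25 mM (isomaltase). Sample added in DMSO. Incubated 30 min, then stopped with 2 M Tris-HCl. Released glucose measured by glucose oxidase. IC50 read graphically from percent inhibition versus log concentration.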
T1 sequence (P23739 1-1013 limits assumed): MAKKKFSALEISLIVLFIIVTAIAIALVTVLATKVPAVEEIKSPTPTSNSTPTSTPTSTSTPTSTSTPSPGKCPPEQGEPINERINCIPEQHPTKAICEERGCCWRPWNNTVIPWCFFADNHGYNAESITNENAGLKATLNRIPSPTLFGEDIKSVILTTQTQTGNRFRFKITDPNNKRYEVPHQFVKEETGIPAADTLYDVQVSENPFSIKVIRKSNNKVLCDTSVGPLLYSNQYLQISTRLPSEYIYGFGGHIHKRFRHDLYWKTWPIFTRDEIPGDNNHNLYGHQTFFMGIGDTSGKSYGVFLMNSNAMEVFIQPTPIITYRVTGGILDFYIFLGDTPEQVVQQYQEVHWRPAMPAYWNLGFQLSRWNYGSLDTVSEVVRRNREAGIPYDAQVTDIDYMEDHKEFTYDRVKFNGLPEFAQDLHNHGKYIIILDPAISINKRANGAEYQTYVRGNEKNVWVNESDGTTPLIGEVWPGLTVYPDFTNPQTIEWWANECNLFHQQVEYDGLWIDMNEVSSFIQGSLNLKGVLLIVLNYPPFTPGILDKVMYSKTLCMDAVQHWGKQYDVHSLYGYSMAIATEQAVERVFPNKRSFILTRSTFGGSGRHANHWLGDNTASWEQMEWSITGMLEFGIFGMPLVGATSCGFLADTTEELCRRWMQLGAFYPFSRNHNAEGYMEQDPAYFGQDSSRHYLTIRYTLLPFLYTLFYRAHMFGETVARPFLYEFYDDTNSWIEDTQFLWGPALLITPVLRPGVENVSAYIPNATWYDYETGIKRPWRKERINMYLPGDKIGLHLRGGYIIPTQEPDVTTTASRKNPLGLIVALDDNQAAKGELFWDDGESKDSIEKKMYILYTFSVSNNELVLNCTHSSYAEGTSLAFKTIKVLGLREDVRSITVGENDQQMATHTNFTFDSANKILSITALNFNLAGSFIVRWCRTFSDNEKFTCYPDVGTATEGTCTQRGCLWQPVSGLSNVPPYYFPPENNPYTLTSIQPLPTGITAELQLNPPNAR
T1 sequence (P23739 1014-1841 limits assumed): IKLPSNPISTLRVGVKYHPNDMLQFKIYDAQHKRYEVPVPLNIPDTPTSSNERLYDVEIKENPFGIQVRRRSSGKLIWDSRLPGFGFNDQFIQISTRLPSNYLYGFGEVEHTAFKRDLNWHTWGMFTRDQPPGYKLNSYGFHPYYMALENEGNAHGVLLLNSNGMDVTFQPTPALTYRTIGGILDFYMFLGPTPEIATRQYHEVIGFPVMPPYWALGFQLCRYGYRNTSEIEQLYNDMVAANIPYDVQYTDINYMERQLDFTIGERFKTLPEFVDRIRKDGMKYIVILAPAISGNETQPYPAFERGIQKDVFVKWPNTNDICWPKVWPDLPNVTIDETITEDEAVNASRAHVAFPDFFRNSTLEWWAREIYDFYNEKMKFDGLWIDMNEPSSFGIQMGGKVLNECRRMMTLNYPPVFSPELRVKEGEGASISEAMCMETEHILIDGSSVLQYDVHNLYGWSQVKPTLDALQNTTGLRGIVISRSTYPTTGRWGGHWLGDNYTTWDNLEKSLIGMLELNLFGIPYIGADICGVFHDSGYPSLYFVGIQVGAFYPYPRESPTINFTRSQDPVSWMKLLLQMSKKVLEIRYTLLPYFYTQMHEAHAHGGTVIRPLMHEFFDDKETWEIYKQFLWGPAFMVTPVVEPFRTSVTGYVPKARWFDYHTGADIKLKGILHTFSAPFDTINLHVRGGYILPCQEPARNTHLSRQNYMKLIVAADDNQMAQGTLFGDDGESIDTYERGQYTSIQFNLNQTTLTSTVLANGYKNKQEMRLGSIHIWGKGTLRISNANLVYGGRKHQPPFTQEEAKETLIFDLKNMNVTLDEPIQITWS

Test [2] has as its target T1, Sucrase-isomaltase, intestinal. Nature of the test: Inhibition of rat intestinal isomaltase. The method in brief: as §1
Test [3] deals with T2, Pancreatic alpha-amylase (Sus scrofa) (UniProt P00690).
T2 sequence (whole entry): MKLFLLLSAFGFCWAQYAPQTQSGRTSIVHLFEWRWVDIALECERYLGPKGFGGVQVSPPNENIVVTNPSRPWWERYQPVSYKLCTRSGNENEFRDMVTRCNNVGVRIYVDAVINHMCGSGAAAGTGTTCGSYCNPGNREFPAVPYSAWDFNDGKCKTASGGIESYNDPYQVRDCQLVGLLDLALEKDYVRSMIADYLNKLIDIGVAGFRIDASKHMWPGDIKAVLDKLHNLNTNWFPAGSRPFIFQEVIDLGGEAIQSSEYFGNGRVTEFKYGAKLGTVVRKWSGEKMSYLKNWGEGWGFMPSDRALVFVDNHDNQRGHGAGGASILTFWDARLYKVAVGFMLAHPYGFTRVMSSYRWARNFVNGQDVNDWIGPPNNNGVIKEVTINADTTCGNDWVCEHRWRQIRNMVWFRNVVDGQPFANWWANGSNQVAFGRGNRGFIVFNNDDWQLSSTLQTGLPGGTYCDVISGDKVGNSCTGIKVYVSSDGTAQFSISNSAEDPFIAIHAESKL
Briefly: Inhibition of pig pancreas alpha amylase.

In general, pIC50 refers to the IC50 on a negative log10 scale, so that one unit is a factor of ten. A lower pIC50 goes with a high IC50. In general, pKi refers to the negative decadic logarithm of the Ki, by convention in mol/L. Read a high pKi as a small Ki.

`[O-][S+]1CC(O)C(O)C(O)CC(O)CC(O)C(O)C(O)C(O)C1` (stereo not drawn): the pIC50 in test [1] was 6.73; in test [2] it was 7.00. Also, the pKi in test [1] was 7.28; in test [2], 6.38. The result in test [3] was inactive.
In test [1], `O=S(=O)([O-])O[C@@H]([C@H](O)[C@H](O)[C@@H](O)CO)[C@H](O)C[S+]1C[C@@H](O)[C@H](O)[C@H]1CO` (stereo partly drawn) [KOTALANOL] gave a negative-log IC50 (pIC50) of 5.86 and a pKi of 6.38. In test [2], the pIC50 is 5.35 and the pKi was 5.38.
As for `O=S(=O)([O-])O[C@@H](CO)[C@H](O)C[S@+]1C[C@@H](O)[C@H](O)[C@H]1CO` [SALACINOL], the pIC50 in test [1] is 5.60; in test [2] it was 5.75. For the same compound, the figures for the pKi in test [1] and in test [2] were 6.70 and 5.96, respectively.
